Compounds with a hit are over-represented: about 6.6% of the library has one in this group of screens.
Ecoli tolC: growth inhibitors of E. coli tolC mutant, primary screen, strain BW25113 ΔtolC::kan, 384-well; growth inhibition, % at 10 µM (by protocol); 65,000 tested, 2.2% active; AID 573, 2007; OD615;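 active = growth inhibition at or above a cutoff equal to the mean over every tested compound plus 3 SD, cut at about 60% in these data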;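 also: growth measured after 20 h incubation at 37 °C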
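Test system: E. coli BW25113 ΔtolC::kan bacteria | Medium: Kanamycin-containing LB broth (50 µg/mL) | Dosing: One dose of 10 µM final | Times: 20 h incubation with compound, 37 °C | Detection: Optical density read at 615 nm | Read-out basis: Percent growth inhibition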
HER2 expr 66K: inhibitors of Her2 protein expression, primary screen, SKBR-3 cells, AlphaScreen, 66K library; SKBR-3 HER2 protein level, 18-24 h; hits give low values; Receptor tyrosine-protein kinase erbB-2 (Homo sapiens), P04626; HER2 level % of control, % at 10 µM; 65,000 tested, 0.69% active;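 active = HER2 level under 5% of the carrier-only control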;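 also: 100% = DMSO carrier and 0% = 500 nM PU-H71 HSP90 inhibitor; lower value means stronger loss of Her2 protein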
PostGolgi ctrl: growth inhibition of yeast control strain, primary screen, counter-screen for post-Golgi transport modulator project | efflux-deficient yeast background strain, growth absorbance A615, 16 h | inhibition, % at 10 µM | 98,000 tested, 5% active | AID 738, 2007
PostGolgi yeast: phenotypic screen on post-Golgi transport, primary screen. post-Golgi transport phenotypic cell assay. inhibition, % at 10 µM. 98,000 tested, 0.9% active. AID 739, 2007;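 also: yeast cells grown in 1536-well plates; yeast grown about 18 h at 30C before absorbance read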
E coli WT exp: growth inhibitors of wild-type E. coli, primary screen, strain BW25113, expanded library, OD600; OD600 absorbance; 98,000 tested, 0.15% active; AID 710, 2007; growth inhibition, % at 100 µM;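 active = growth inhibition above about 50% at one test dose, limit read from the data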;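 also: growth measured after 20 h incubation at 37 °C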
Starred values were filed as active, the others as inactive; / = no result given. Rule as the data show it, unless noted: active = inhibition above about 30%; inactive = the rest.

SMILES | Ecoli tolC | HER2 expr 66K | PostGolgi ctrl | PostGolgi yeast | E coli WT exp
CCC(c1nnnn1Cc1ccco1)N1CCN(c2cc(Cl)ccc2C)CC1 (configuration not stated) | 43 | 114 | 56* | 4 | -10
N#Cc1c(-c2ccc(Cl)cc2)ccn2nc(C3CCCCC3)nc12 | / | / | 7 | 2 | -9
Cc1ccc(O)c(N=CC2=C(O)c3ccccc3C2=O)c1 | 28 | 67 | 32* | 1 | -7
N#CC1=C(N)Oc2c(ccc3ccccc23)C1c1ccsc1 (configuration not stated) | / | / | 49* | -2 | 7
COC(=O)c1scc(C)c1N/N=C(\C)c1cc(F)c(Cl)cc1F | / | / | 3 | -6 | -23
Cc1cccc2cc(C#N)c(N3CCN(C)CC3)nc12 | 0 | 96 | 6 | 6 | 11
Cc1cccc(CS(=O)(=O)Cc2ccc(C(=O)NCCCN3CCOCC3)o2)c1 | -14 | 93 | -2 | -5 | 0
O=C(Oc1ccc(Cl)c2ccccc12)N1CCCCC1 | / | / | 16 | 4 | 2
COc1ccc(NC(=O)N(C2CCCCC2)C2CCN(C(C)C)CC2)c(OC)c1 | -28 | 126 | 3 | 12 | 0
COc1cc(=O)[nH]c(SCc2c(F)c(F)c(F)c(F)c2F)n1 | 16 | 108 | 53* | 11 | 13
CC(=O)Oc1ccc(NC(=O)CSc2ccccc2)cc1 | -16 | 107 | 37* | -8 | 6
COc1ccc(/C(O)=C2\C(=O)C(=O)N(CCCN(C)C)C2c2ccccc2F)cc1Cl (configuration not stated) | -27 | 115 | / | / | /
O=C(Nc1cccc(C(F)(F)F)c1)N1CCC(c2nc(-c3ccc(F)cc3)no2)CC1 | 89* | 44 | 70* | 1 | -1
CCC(=O)N/C(=N\OCc1ccc(F)cc1)c1nonc1NC(=O)CC | / | / | 6 | -5 | -2
O=C(CC1N=C2c3ccccc3N=C(SCc3ccc(Cl)cc3)N2C1=O)NCc1ccco1 (configuration not stated) | 49 | 97 | 37* | -3 | -17
O=C(Nc1ccccc1N1CCCC1)c1cc2ccccc2o1 | 38 | 87 | 39* | -11 | -2
OCCn1c(-c2ccc3c(c2)OCO3)csc1=Nc1ccccc1 | 76* | 78 | 24 | 5 | 9
O=C(CCC1CCCC1)NC1CCCCC1 | / | / | -1 | -5 | 4
Cc1ccc(CNC(=O)C2(NC(=O)Nc3ccc(C)cc3)CCCCC2)cc1 | / | / | 10 | -3 | -21
COc1cc2c(cc1NC(=O)CSc1nc3ccccc3[nH]1)oc1ccccc12 | / | / | 74* | 2 | -12
Cc1ccc(SC(C)C(=O)NCC(C)C)cc1 (configuration not stated) | 2 | 122 | 13 | 4 | 0
CC1(C)CC(=O)C2=C(C1)N(Cc1ccco1)C(=O)C2(O)C(F)(F)F (configuration not stated) | -4 | 104 | 2 | -7 | -12
CCN(CC)c1ccc(-c2nc3cnccn3c2NC2CCCC2)cc1 | / | / | 35* | -8 | -7
Cc1cccc2c(=O)oc(-c3ccc4c(c3)C(=O)N(CC3CCCO3)C4=O)nc12 (configuration not stated) | -9 | / | / | / | /
c1ccc(-c2nc(N3CCOCC3)c3ccccc3n2)nc1 | 11 | 104 | 5 | 0 | 3
SMILES | Ecoli tolC | HER2 expr 66K | PostGolgi ctrl | PostGolgi yeast | E coli WT exp
CCc1nc2ccccc2n1CCC(C)C | 26 | 73 | 3 | 7 | -1
CC1CC(C)CN(C(=O)c2ccc3c(=O)n(Cc4ccc5c(c4)OCO5)c(=S)[nH]c3c2)C1 (configuration not stated) | / | / | 36* | -3 | -15
CCOC(=O)CSC(C)C(=O)Nc1nnc(C(C)C)s1 (configuration not stated) | 14 | 92 | 0 | 1 | 2
CCOC(=O)c1cnc(-n2nc(C)cc2C)nc1Nc1ccccc1OC | / | / | 1 | 5 | -8
Cc1ccccc1NS(=O)(=O)c1cc(C(=O)NCCSC2CCCCC2)ccc1C | / | / | 20 | 4 | -16
CCS(=O)(=O)N1CCCC(C(=O)NCCc2ccccc2)C1 (configuration not stated) | / | / | 1 | -2 | -9
O=C(Nc1nc2n(n1)C(c1ccccc1)C=C(c1ccccc1)N2)c1ccco1 (configuration not stated) | 5 | -23* | 12 | 19 | -5
COc1ccc(-n2c(-c3ccccc3)cc3c2CCCC3=O)cc1 | / | / | 68* | 10 | 3
COc1cccc(NC(=O)c2ccccc2-c2nc(-c3ccccc3)no2)c1 | 28 | 87 | 42* | -3 | -11
O=C(NC1CCN(C(=O)N2CCOCC2)CC1)c1ccccc1 | -12 | 115 | 34* | 2 | 8

Compound activity: PubChem, SRMLSC
